# Laboratory results from ChEMBL document CHEMBL6134794, “Anti-Schistosomal activity and ADMET properties of 1,2,5-oxadiazinane-containing compound synthesized by visible-light photoredox catalysis” (RSC Med Chem, 2024).
# The source made the active and inactive calls. The rule behind the calls is not given here.
# How the values were obtained:
# [1] = Stability of the compound at pH 1.2 at 5 uM assessed as compound remaining incubated for 5 hrs by LC-MS/MS analysis relative to control; format: physicochemical; conditions: buffer, read-out: Stability
# Outline: (§1)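 Compound at 5 μM in pH 1.2 dissolution test solution 1 or in PBS pH 7.4, held at 37 °C for 0, 1 and 5 h. Reactions were quenched with acetonitrile and centrifuged. Parent remaining was quantified by LC-MS/MS as a percentage of the 0 h sample.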
# Schistosoma mansoni [2] = experiment: Anti-schistosomal activity against adult male Schistosoma mansoni assessed as worm death at 10 uM incubated for 1 to 120 hrs by inverted microscopic analysis; format: functional, organism-based; conditions: time 1-120 hrs
# Outline: (§2)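 Adult worms freshly isolated from infected mice; cultured in RPMI 1640 with 5% FBS and penicillin/streptomycin, with or without compound (0.1, 1, 10 μM), at 37°C under 5% CO₂.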
# [3] = Stability of the compound in PBS at pH 7.4 at 5 uM assessed as compound remaining incubated for 1 hr by LC-MS/MS analysis relative to control; format: physicochemical; conditions: read-out: Stability; outline: as §1
# [4] = Cardiotoxicity in human iPSC-CM cells assessed as effect on pulse waveform by measuring calcium ion influx at 0.2 to 20 uM incubated for 60 mins by fluorescent indicator analysis; format: toxicity, cell-based; conditions: 1 h, dose 0.2-20 µM
# Outline: (§3)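 Human iPS cell-derived cardiomyocytes were seeded at 30,000 cells/well on gelatin and maintained 9 days. Cells were then stained with a Ca²⁺-sensitive cardiotoxicity dye kit. Ca²⁺ transients were recorded on an FDSS kinetic imager before and after compound addition.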
# Schistosoma mansoni [5] = experiment: Anti-schistosomal activity against adult male Schistosoma mansoni assessed as motility by measuring pairing and varied movement intensity using viability scale at 10 uM incubated for 1 hr by inverted microscopic analysis; format: functional
# Schistosoma mansoni [6] = experiment: Anti-schistosomal activity against adult female Schistosoma mansoni assessed as motility by measuring pairing and varied movement intensity using viability scale at 10 uM incubated for 24 hrs by inverted microscopic analysis; format: functional
# [7] = Cardiotoxicity in human iPSC-CM cells assessed as effect on beat intervals by measuring calcium ion influx at 0.2 to 20 uM incubated for 60 mins by fluorescent indicator analysis; format: toxicity, cell-based; conditions: 1 h, dose 0.2-20 µM; outline: as §3
# Schistosoma mansoni [8] = experiment: Anti-schistosomal activity against adult female Schistosoma mansoni assessed as worm death at 10 uM incubated for 1 to 120 hrs by inverted microscopic analysis; format: functional, organism-based; conditions: time 1-120 hrs; outline: as §2
# [9] = Stability of the compound at pH 1.2 at 5 uM assessed as compound remaining incubated for 1 hrs by LC-MS/MS analysis relative to control; format: physicochemical; conditions: buffer, read-out: Stability; outline: as §1
# Schistosoma mansoni [10] = experiment: Anti-schistosomal activity against adult female Schistosoma mansoni assessed as motility by measuring pairing and varied movement intensity using viability scale at 10 uM incubated for 120 hrs by inverted microscopic analysis; format: functional
# [11] = Stability of the compound in PBS at pH 7.4 at 5 uM assessed as compound remaining incubated for 5 hrs by LC-MS/MS analysis relative to control; format: physicochemical; conditions: read-out: Stability; outline: as §1
# Schistosoma mansoni [12] = experiment: Anti-schistosomal activity against adult female Schistosoma mansoni assessed as motility by measuring pairing and varied movement intensity using viability scale at 10 uM incubated for 1 hr by inverted microscopic analysis; format: functional
# Schistosoma mansoni [13] = experiment: Anti-schistosomal activity against adult male Schistosoma mansoni assessed as motility by measuring pairing and varied movement intensity using viability scale at 10 uM incubated for 120 hrs by inverted microscopic analysis; format: functional
# HeLa [14] = experiment: Cytotoxicity against human HeLa cells assessed as cell viability at 30 uM incubated for 48 hrs by absorbance based WST-8 assay (reference value: 100 %); format: functional; conditions: read-out: Activity
# Outline: (§4)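 HeLa cells seeded at 1,000 cells/well and exposed to compound at 10, 20 or 30 μM for 2 days. WST-8 absorbance was read at 405 nm. Viability is expressed relative to DMSO-treated wells (100%).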
# Schistosoma mansoni [15] = experiment: Anti-schistosomal activity against adult male Schistosoma mansoni assessed as motility by measuring measuring pairing and varied movement intensity using viability scale at 10 uM incubated for 24 hrs by inverted microscopic analysis; format: functional
# [16] = Apparent permeability in human Caco-2 cells at 25 uM incubated for 2 hrs by LC-MS/MS analysis; format: ADME, cell-based
# Outline: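 Compound at 25 µM in HBSS added to the apical side of cultured Caco-2 monolayers in transwells, with HBSS plus 1% BSA on the basolateral side. After 2 h both compartments were collected, acetonitrile-treated and centrifuged. Supernatants were quantified by LC-MS/MS and Papp calculated. "High" class means Papp above that of propranolol.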
# [17] = Cardiotoxicity in human iPSC-CM cells assessed as effect on beat interval by measuring calcium ion influx at 2 uM measured within 60 mins by fluorescent indicator analysis; format: toxicity, cell-based; conditions: 1 h; outline: as §3
# [18] = Metabolic stability in human liver microsome assessed as compound remaining at 500 uM incubated for 60 mins in presence of NADPH and G6PDH by LC-MS/MS analysis; conditions: liver microsomes
# [19] = Cardiotoxicity in human iPSC-CM cells assessed as decrease in beat interval by measuring calcium ion influx at 20 uM incubated for 60 mins by fluorescent indicator analysis; format: toxicity, cell-based; conditions: 1 h; outline: as §3
# [20] = Cardiotoxicity in human iPSC-CM cells assessed as effect on pulse waveform by measuring calcium ion influx at 20 uM incubated for 60 mins by fluorescent indicator analysis; format: toxicity, cell-based; conditions: 1 h; outline: as §3
# [21] = Metabolic stability in human liver microsome assessed as compound remaining at 500 uM incubated for 10 mins in presence of NADPH and G6PDH by LC-MS/MS analysis; conditions: liver microsomes
# Schistosoma mansoni [22] = experiment: Anti-schistosomal activity against adult female Schistosoma mansoni assessed as motility by measuring full detachment with weak movement using viability scale at 10 uM incubated for 120 hrs by inverted microscopic analysis; format: functional
# [23] = Lipophilicity, logD of the compound in phosphate-buffered saline (PBS) at pH 7.4 at 100 uM incubated for 20 mins by UPLC analysis; format: physicochemical; conditions: buffer, pH 7.4, 20 min
# Outline: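 Compound at 100 μM final in PBS with 1% DMSO. logD (pH 7.4) was derived from UPLC (BEH C18) retention times against standards of known logD. Mobile phase was ammonium acetate/acetonitrile, 2–98% B over 1 min at 0.8 mL/min.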
# [24] = Metabolic stability in mouse liver microsome assessed as compound remaining at 500 uM incubated for 10 mins in presence of NADPH and G6PDH by LC-MS/MS analysis; conditions: liver microsomes
# Schistosoma mansoni [25] = experiment: Anti-schistosomal activity against adult female Schistosoma mansoni assessed as motility by measuring full detachment with weak movement using viability scale at 10 uM incubated for 24 hrs by inverted microscopic analysis; format: functional
# [26] = Metabolic stability in mouse liver microsome assessed as compound remaining at 500 uM incubated for 60 mins in presence of NADPH and G6PDH by LC-MS/MS analysis; conditions: liver microsomes
# [27] = Cardiotoxicity in human iPSC-CM cells assessed as effect on pulse waveform by measuring calcium ion influx at 0.2 uM incubated for 60 mins by fluorescent indicator analysis; format: toxicity, cell-based; conditions: 1 h; outline: as §3
# [28] = Cardiotoxicity in human iPSC-CM cells assessed as effect on pulse waveform by measuring calcium ion influx at 2 uM incubated for 60 mins by fluorescent indicator analysis; format: toxicity, cell-based; conditions: 1 h; outline: as §3
# [29] = Cardiotoxicity in human iPSC-CM cells assessed as effect on beat intervals by measuring calcium ion influx at 0.2 uM incubated for 60 mins by fluorescent indicator analysis; format: toxicity, cell-based; conditions: 1 h; outline: as §3
# Schistosoma mansoni [30] = experiment: Anti-schistosomal activity against adult female Schistosoma mansoni assessed as motility by measuring full detachment with weak movement using viability scale at 10 uM incubated for 1 hr by inverted microscopic analysis; format: functional; outline: as §2
# [31] = Cardiotoxicity in human iPSC-CM cells assessed as decrease in beat interval by measuring calcium ion influx at 2 uM incubated up to 30 mins by fluorescent indicator analysis; format: toxicity, cell-based; conditions: 0.5 h; outline: as §3
# HeLa [32] = experiment: Cytotoxicity against human HeLa cells assessed as cell viability at 10 uM incubated for 48 hrs by absorbance based WST-8 assay (reference value: 100 %); format: functional; conditions: read-out: Activity; outline: as §4
smiles,measurement,setting,value
O=C(C1CCCCC1)N1CC(=O)N2CCc3ccccc3C2C1 (stereo not given) [PRAZIQUANTEL],"remaining at 5 h, 5 µM",[1],95%
same,Activity,Schistosoma mansoni [2],inactive
same,"remaining at 1 h, 5 µM",[3],103%
same,Activity,[4],Non-toxic
same,Activity,Schistosoma mansoni [5],3.7
same,Activity,Schistosoma mansoni [6],3.3
same,Activity,[7],Non-toxic
same,Activity,Schistosoma mansoni [8],inactive
same,"remaining at 1 h, 5 µM",[9],93.1%
same,Activity,Schistosoma mansoni [10],3.3
same,"remaining at 5 h, 5 µM",[11],100%
same,Activity,Schistosoma mansoni [12],3.7
same,Activity,Schistosoma mansoni [13],3.3
same,viability at 30 µM,HeLa [14],97.1%
same,Activity,Schistosoma mansoni [15],3.7
same,"Papp at 2 h, 25 µM",[16],37.3 ×10⁻⁶ cm/s
O=C(C1CCCCC1)N1CON2CCc3ccccc3C2C1 (stereo not given),Activity,[17],Non-toxic
same,"remaining at 1 h, 500 µM",[18],5.9%
same,"remaining at 5 h, 5 µM",[1],94.9%
same,Activity,[19],Toxic
same,Activity,Schistosoma mansoni [2],inactive
same,Activity,[20],Non-toxic
same,"remaining at 1 h, 5 µM",[3],95.2%
same,Activity,Schistosoma mansoni [5],3
same,"remaining at 10 min, 500 µM",[21],47.3%
same,Activity,Schistosoma mansoni [22],2.3
same,"remaining at 1 h, 5 µM",[9],95.1%
same,logD,[23],4.1
same,"remaining at 10 min, 500 µM",[24],2.7%
same,Activity,Schistosoma mansoni [25],2
same,"remaining at 1 h, 500 µM",[26],0.2%
same,Activity,Schistosoma mansoni [13],3
same,Activity,[27],Non-toxic
same,Activity,[28],Non-toxic
same,Activity,[29],Non-toxic
same,Activity,Schistosoma mansoni [30],2
same,Activity,Schistosoma mansoni [15],3
same,Activity,[31],Toxic
same,viability at 10 µM,HeLa [32],93.1%
same,"Papp at 2 h, 25 µM",[16],30.5 ×10⁻⁶ cm/s
